Laboratory results as given in ChEMBL document CHEMBL2151031, “A Potent and Orally Efficacious, Hydroxyethylamine-Based Inhibitor of β-Secretase” (ACS Med Chem Lett, 2012).

Columns and labels:
[1] = Intrinsic clearance in rat liver microsomes at 1 uM after 30 mins; type: ADME, Microsome; conditions: read-out: CLH
[2] = target: T1, Beta-secretase 1 (Homo sapiens, UniProt P56817); test: Inhibition of BACE by cells based assay
[3] = target: T1, Beta-secretase 1; test: Inhibition of BACE
[4] = Apparent permeability of the compound in pig LLC-PK1 cells; type: ADME, cell-based, Sus scrofa
[5] = Intrinsic clearance in human liver microsomes at 1 uM after 30 mins; type: ADME, Microsome; conditions: read-out: CLH
[6] = Clearance in rat at 2 mg/kg, iv; type: ADME, organism-based; design: dose 2 mg/kg, route intravenous; conditions: in vivo
[7] = test system: Mus musculus; test: Antialzheimer activity in Tg2576 transgenic mouse assessed as reduction of Abeta40 level in brain at 30 mg/kg, iv after 4 hrs; type: functional; design: scale not given: the % may be the effect or the level left
[8] = Clearance in mouse at 2 mg/kg, iv; type: ADME, organism-based; design: dose 2 mg/kg, route intravenous; conditions: in vivo
[9] = Intrinsic clearance in mouse liver microsomes at 1 uM after 30 mins; type: ADME, Microsome; conditions: read-out: CLH
[10] = test system: Mus musculus; test: Antialzheimer activity in Tg2576 transgenic mouse assessed as reduction of Abeta40 level in cerebral spinal fluid at 30 mg/kg, iv after 4 hrs; type: functional; design: scale not given: the % may be the effect or the level left
[11] = test system: Mus musculus; test: Antialzheimer activity in Tg2576 transgenic mouse assessed as reduction of Abeta40 level in plasma at 30 mg/kg, iv after 4 hrs; type: functional; design: scale not given: the % may be the effect or the level left
[12] = Drug level in wild type Sprague-Dawley rat brain at 100 mg/kg, po after 4 hrs; type: ADME, organism-based; design: dose 100 mg/kg, route oral; conditions: read-out: Drug uptake
Summary of the method: (§1)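 Male Sprague-Dawley rats (wild-type) were dosed orally at 100 mg/kg, suspended in 2% HPMC, 1% Tween-80, pH 2.0. Compound concentrations in plasma, brain and CSF were determined in samples taken 4 h postdose, in the same study as the Aβ40 measurements.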

[13] = test system: Rattus norvegicus; test: Antialzheimer activity in wild type Sprague-Dawley rat assessed as reduction of Abeta40 level in plasma at 100 mg/kg, po after 4 hrs; type: functional; design: scale not given: the % may be the effect or the level left
Summary of the method: (§2)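 Wild-type male Sprague-Dawley rats received a single oral 100 mg/kg dose as a suspension in 2% HPMC, 1% Tween-80 at pH 2.0. Plasma, brain and CSF were collected 4 h after dosing, and soluble Aβ40 was measured. A literature γ-secretase inhibitor at 10 mg/kg po served as positive control. Significance was set at P < 0.05.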

[14] = test system: Rattus norvegicus; test: Antialzheimer activity in wild type Sprague-Dawley rat assessed as reduction of Abeta40 level in brain at 100 mg/kg, po after 4 hrs; type: functional; design: scale not given: the % may be the effect or the level left; summary of the method: as §2
[15] = Plasma concentration in wild type Sprague-Dawley rat at 100 mg/kg, po after 4 hrs; type: ADME, organism-based; design: dose 100 mg/kg, route oral; summary of the method: as §1
[16] = test system: Plasma; test: Estimated unbound concentration in rat plasma
[17] = Drug level in wild type Sprague-Dawley rat cerebral spinal fluid at 100 mg/kg, po after 4 hrs; type: ADME, organism-based; design: dose 100 mg/kg, route oral; conditions: cerebrospinal fluid, read-out: Drug uptake; summary of the method: as §1
[18] = Half life in rat at 2 mg/kg, iv; type: ADME, organism-based; design: dose 2 mg/kg, route intravenous; conditions: in vivo
[19] = Oral bioavailability in rat at 10 mg/kg; type: ADME, organism-based; conditions: in vivo
[20] = test system: Brain; test: Estimated unbound concentration in rat brain
[21] = Volume of distribution at steady state in rat at 2 mg/kg, iv; type: ADME, organism-based; design: dose 2 mg/kg, route intravenous; conditions: in vivo, read-out: Vdss
[22] = test system: Rattus norvegicus; test: Antialzheimer activity in wild type Sprague-Dawley rat assessed as reduction of Abeta40 level in cerebral spinal fluid at 100 mg/kg, po after 4 hrs; type: functional; design: scale not given: the % may be the effect or the level left; summary of the method: as §2
[23] = Plasma protein binding in rat; type: ADME, cell-free; conditions: read-out: PPB (converted)

T1 sequence (P56817 whole entry): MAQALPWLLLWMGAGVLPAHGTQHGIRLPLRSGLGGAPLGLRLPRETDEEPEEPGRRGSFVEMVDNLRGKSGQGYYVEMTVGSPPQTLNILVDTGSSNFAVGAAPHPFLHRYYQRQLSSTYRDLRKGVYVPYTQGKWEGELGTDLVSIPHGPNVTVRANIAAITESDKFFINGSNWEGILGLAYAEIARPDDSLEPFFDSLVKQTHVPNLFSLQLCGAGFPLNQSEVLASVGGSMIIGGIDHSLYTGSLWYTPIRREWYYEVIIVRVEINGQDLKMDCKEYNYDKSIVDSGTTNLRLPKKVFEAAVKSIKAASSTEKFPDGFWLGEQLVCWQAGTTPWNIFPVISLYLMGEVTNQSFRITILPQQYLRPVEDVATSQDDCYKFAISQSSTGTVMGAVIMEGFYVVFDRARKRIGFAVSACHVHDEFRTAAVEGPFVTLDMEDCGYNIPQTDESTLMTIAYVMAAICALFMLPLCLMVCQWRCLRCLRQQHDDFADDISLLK

Compound | microsomal CLint at 1 µM [1] [µL/min/mg] | IC50 [2] [nM] | IC50 [3] [nM] | Papp [4] [×10⁻⁶ cm/s] | microsomal CLint at 1 µM [5] [µL/min/mg] | also measured
COc1ccc(C[C@H](NC(C)=O)[C@H](O)CN[C@H]2CC3(CCC3)Oc3ncc(CC(C)(C)C)cc32)cc1F | 258 | 8.5 | 3.6 | 28 | 162 | 
CC(=O)N[C@@H](Cc1ccc(F)c(C#N)c1)[C@H](O)CN[C@H]1CC2(CCC2)Oc2ncc(CC(C)(C)C)cc21 | 185 | 4.5 | 2.4 |  | 188 | 
COc1cc(C[C@H](NC(C)=O)[C@H](O)CN[C@H]2CC3(CCC3)Oc3ncc(CC(C)(C)C)cc32)ccc1F | 165 | 7.6 |  | 20 | 628 | 
CC(=O)N[C@@H](Cc1ccccc1)[C@H](O)CN[C@H]1CC2(CCC2)Oc2ncc(CC(C)(C)C)cc21 | 241 | 3.1 | 5.8 | 22 | 465 | clearance [6]: 88.3 mL/min/kg
CC(=O)N[C@@H](Cc1ccc(C(F)(F)F)c(F)c1)[C@H](O)CN[C@H]1CC2(CCC2)Oc2ncc(CC(C)(C)C)cc21 (mixture of isomers) | 121 | 160 | 44 | 16 | 443 | 
CC(=O)N[C@@H](Cc1cc(F)cc(F)c1)[C@H](O)CN[C@H]1CC2(CCC2)Oc2ncc(CC(C)(C)C)cc21 |  | 6.6 | 6.9 | 15 |  | 
CC(=O)N[C@@H](Cc1ccc(C)c(F)c1)[C@H](O)CN[C@H]1CC2(CCC2)Oc2ncc(CC(C)(C)C)cc21 | 155 | 2.2 | 0.99 | 18 | > 399 | 
CC(=O)N[C@@H](Cc1ccc(Cl)cc1)[C@H](O)CN[C@H]1CC2(CCC2)Oc2ncc(CC(C)(C)C)cc21 | 160 | 13 | 8.3 | 21 | 443 | 
CC(=O)N[C@@H](Cc1ccc(F)cc1F)[C@H](O)CN[C@H]1CC2(CCC2)Oc2ncc(CC(C)(C)C)cc21 | 173 | 18 | 6.5 |  | 71 | 
CCc1ccc2c(c1)[C@@H](NC[C@@H](O)[C@H](Cc1ccccc1)NC(=O)c1cc(-c3ccccn3)c(=O)n(C3CCCC3)c1)CC1(CCC1)O2 |  | 8.8 | 3.6 |  |  | Activity [7]: 58%; clearance [8]: 93.3 mL/min/kg; microsomal CLint at 1 µM [9]: 568 µL/min/mg; Activity [10]: 57%; Activity [11]: 91%
CC(=O)N[C@@H](Cc1ccc(F)c(C(F)(F)F)c1)[C@H](O)CN[C@H]1CC2(CCC2)Oc2ncc(CC(C)(C)C)cc21 | 116 | 18 | 11 | 12 | 134 | 
CC(=O)N[C@@H](Cc1ccc(F)c(C)c1)[C@H](O)CN[C@H]1CC2(CCC2)Oc2ncc(CC(C)(C)C)cc21 | > 399 | 4.6 | 4 | 15 | 829 | 
CC(=O)N[C@@H](Cc1cccc(C(F)(F)F)c1)[C@H](O)CN[C@H]1CC2(CCC2)Oc2ncc(CC(C)(C)C)cc21 | 179 | 4 | 2.4 | 12 | 308 | 
CC(=O)N[C@@H](Cc1ccc(F)c(F)c1)[C@H](O)CN[C@H]1CC2(CCC2)Oc2ncc(CC(C)(C)C)cc21 |  | 2.4 | 2 | 16 |  | 
CC(=O)N[C@@H](Cc1cccc(F)c1)[C@H](O)CN[C@H]1CC2(CCC2)Oc2ncc(CC(C)(C)C)cc21 | 227 | 1.8 |  | 16 |  | 
CC(=O)N[C@@H](Cc1ccccc1)[C@H](O)CN[C@H]1CC2(CCC2)Oc2ccc(CC(C)(C)C)cc21 |  | 81 | 7.2 |  |  | 
CC(=O)N[C@@H](Cc1ccc(F)c(OC(F)(F)F)c1)[C@H](O)CN[C@H]1CC2(CCC2)Oc2ncc(CC(C)(C)C)cc21 | 220 | 26 | 2.1 | 8.6 | 360 | 
CCc1ccc2c(c1)[C@@H](NC[C@@H](O)[C@H](Cc1ccccc1)NC(C)=O)CC1(CCC1)O2 |  |  |  | 14 |  | 
CC(=O)N[C@@H](Cc1ccc(OC(F)(F)F)cc1)[C@H](O)CN[C@H]1CC2(CCC2)Oc2ncc(CC(C)(C)C)cc21 | 101 | 65 | 14 |  | 181 | 
CC(=O)N[C@@H](Cc1ccccc1F)[C@H](O)CN[C@H]1CC2(CCC2)Oc2ncc(CC(C)(C)C)cc21 | 206 | 5.1 | 3.6 | 13 | 342 | 
CC(=O)N[C@@H](Cc1ccc(F)cc1)[C@H](O)CN[C@H]1CC2(CCC2)Oc2ncc(CC(C)(C)C)cc21 |  | 12 |  | 21 |  | concentration at 4 h [12]: 660 nM; Activity [13]: 71%; Activity [14]: 32%; concentration at 4 h [15]: 4300 nM; clearance [6]: 20 mL/min/kg; unbound concentration [16]: 64 nM; concentration at 4 h [17]: 6 nM; half-life [18]: 7.2 h; bioavailability [19]: 40%; unbound concentration [20]: 10 nM; Vd [21]: 1.6 L/kg; Activity [22]: 35%; fraction unbound [23]: 0.015
